Measurements collected from several papers.
Lines come from different studies, so protocols differ.
Effect on: cell growth or viability

| SMILES | cell line | technique | concentration | time | measurement | result |
| --- | --- | --- | --- | --- | --- | --- |
| C=CC(=O)N1CCC[C@@H](n2nc(-c3ccc(Oc4ccccc4)cc3)c3c(N)ncnc32)C1 | NALM-6 | ATP luminescence | – | 72 h | GI50 | 2.8 µM |
| O=C1Nc2ccccc2C1=NNc1nnc2n1N=C(c1ccccc1)CS2 | SF-268 | SRB | 10 µM | – | inhibition | 31% |
| Oc1ccc(Nc2nc(-c3ccc(Cl)cc3)cs2)cc1 | WM-115 | MTS | – | 48 h | IC50 | 23.8 µM |
| COc1ccc(NC(=O)Nc2ccc(OCc3ncc(C)c(OC)c3C)cc2)cc1 | L02 | MTT | – | 72 h | IC50 | > 100 µM |
| O=C(N/N=C/c1c(O)ccc2ccccc12)c1cc(-c2ccc3ccccc3c2)n[nH]1 | WM-115 | MTS | – | 72 h | IC50 | 1.8 µM |
| COc1cccc(Oc2ccccc2NC(=O)CNC(=O)c2cccc3ccccc23)c1 | SF-268 | SRB | – | 48 h | GI50 | 0.55 µM |
| COc1ccc(NC(=O)Nc2ccc(OCc3nccc(OCC(F)(F)F)c3C)cc2)cc1 | L02 | MTT | – | 72 h | IC50 | > 100 µM |
| COc1cc(-c2ccc(-c3ccc(C(=N)N)nc3)s2)cc(OC)c1OC | SF-268 | SRB | – | – | GI50 | 14.6 µM |
| CNC(=O)c1ccccc1Sc1ccc2c(N)n[nH]c2c1 | BaF3 | CCK-8 | – | – | GI50 | 7.9 µM |
| COc1cc(N2CCC(N3CCN(C)CC3)CC2)ccc1Nc1ncc(Cl)c(Nc2ccccc2P(C)(C)=O)n1 | BaF3 | – | – | 72 h | GI50 | 2.1 µM |
| COc1ccccc1S(=O)(=O)Nc1ccc2c(c1)CN(C)C(=O)N2 | NALM-6 | ATP luminescence | – | – | GI50 | 8 µM |
| CNC(=O)c1ccccc1Sc1ccc2c(/C=C/c3ccccn3)n[nH]c2c1 | BaF3 | ATP luminescence | – | 72 h | GI50 | 1.31 µM |
| COc1ccc(-c2ccc(-c3ccc(C(=N)N)nc3)s2)cc1 | SF-268 | SRB | – | – | GI50 | 1.76 µM |
| COc1ccnc(COc2ccc(NC(=O)Nc3cccc(C(F)(F)F)c3)cc2)c1OC | L02 | MTT | – | 72 h | IC50 | > 100 µM |
| CNC(=O)c1cc(Oc2ccc(NC(=O)Nc3ccc(Cl)c(C(F)(F)F)c3)c(F)c2)ccn1 | BaF3 | ATP luminescence | – | 72 h | GI50 | 1.81 µM |
| Nc1n[nH]c2cc(I)ccc12 | BaF3 | CCK-8 | – | – | GI50 | > 10 µM |
| CC(C)(C)n1ncc2c(Nc3ccc(OC(F)(F)F)cc3)ncnc21 | BaF3 | ATP luminescence | – | – | EC50 | > 10 µM |
